In ChEMBL document CHEMBL1828575, “Design, synthesis and antiproliferative activities of biarylolefins based on polyhydroxylated and carbohydrate scaffolds” (Eur J Med Chem, 2011):
Activity calls are given as the source filed them. The calls are words filed in the database; no cut-off is given here.

What was measured:
[1] = Cytotoxicity against human NCI60 cells assessed as cellular growth at 10 uM after 48 hrs by SRB assay relative to untreated control; type: functional
In short: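 NCI-60 panel lines grown in RPMI 1640 with 5% FBS and 2 mM L-glutamine. Plated at 5000–40,000 cells/well and preincubated 24 h at 37 °C, 5% CO₂, with time-zero plates fixed in TCA. Compounds, dissolved in DMSO and diluted in medium, were applied for 48 h. Cells were TCA-fixed (10% final for adherent, 16% for suspension) and stained with 0.4% SRB in 1% acetic acid. Dye was solubilised in 10 mM Tris base and read at 515 nm; growth was expressed as a percentage of untreated control.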

[2] = system: PC-3; experiment: Cytotoxicity against human PC3 cells at 10^-6 M after 72 hrs by MTS assay; type: functional; conditions: PC-3, 72 h, read-out: GI
In short: (§1)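 Preliminary screen at 10^-5 and 10^-6 M. Cells were grown in RPMI with 10% fetal calf serum plus penicillin, streptomycin and fungizone under 5% CO₂, plated in 96-well plates, and dosed 24 h later from DMSO stocks (1% DMSO final, same in controls). After 72 h, MTS was added for 3 h at 37 °C and absorbance read at 490 nm. Inhibition was calculated as (1 − OD treated/OD control) × 100, in triplicate.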

[3] = system: SF-268; experiment: Cytotoxicity against human SF268 cells at 10^-6 M after 72 hrs by MTS assay; type: functional; conditions: SF-268, 72 h, read-out: GI; in short: as §1
[4] = system: SK-OV-3; experiment: Cytotoxicity against human SKOV3 cells at 10^-6 M after 72 hrs by MTS assay; type: functional; conditions: SK-OV-3, 72 h, read-out: GI; in short: as §1
[5] = system: OVCAR-8; experiment: Cytotoxicity against human OVCAR8 cells at 10^-6 M after 72 hrs by MTS assay; type: functional; conditions: OVCAR-8, 72 h, read-out: GI; in short: as §1
[6] = system: MIA PaCa-2; experiment: Cytotoxicity against human MIAPaCa2 cells at 10^-6 M after 72 hrs by MTS assay; type: functional; conditions: MIA PaCa-2, 72 h, read-out: GI
[7] = system: HL-60; experiment: Cytotoxicity against human HL60 cells at 10^-6 M after 72 hrs by MTS assay; type: functional; conditions: HL-60, 72 h, read-out: GI
In short: (§2)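 Cells grown in RPMI with 10% fetal calf serum, penicillin, streptomycin and fungizone under 5% CO₂. Plated in 96-well plates and dosed 24 h later with compound in DMSO (1% final DMSO; controls got DMSO alone). After 72 h, MTS was added for 3 h at 37 °C and A490 read. Inhibition = (1 − OD treated/OD control) × 100, in triplicate.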

[8] = Cytotoxicity against human HL60R cells at 10^-6 M after 72 hrs by MTS assay; type: functional; conditions: read-out: GI; in short: as §2
[9] = system: K562; experiment: Cytotoxicity against human K562 cells at 10^-6 M after 72 hrs by MTS assay; type: functional; conditions: K562, 72 h, read-out: GI; in short: as §2
[10] = system: HCT-116; experiment: Cytotoxicity against human HCT116 cells at 10^-5 M after 72 hrs by MTS assay; type: functional; conditions: HCT-116, 72 h, read-out: GI; in short: as §2
[11] = system: HT-29; experiment: Cytotoxicity against human HT-29 cells at 10^-5 M after 72 hrs by MTS assay; type: functional; conditions: HT-29, 72 h, read-out: GI; in short: as §2
[12] = system: HCT-15; experiment: Cytotoxicity against human HCT15 cells at 10^-5 M after 72 hrs by MTS assay; type: functional; conditions: HCT-15, 72 h, read-out: GI; in short: as §2
[13] = system: MCF7; experiment: Cytotoxicity against human MCF7 cells at 10^-5 M after 72 hrs by MTS assay; type: functional; conditions: MCF7, 72 h, read-out: GI
[14] = Cytotoxicity against human MDA231 cells at 10^-5 M after 72 hrs by MTS assay; type: functional; conditions: MDA-MB-231, 72 h, read-out: GI; in short: as §1
[15] = system: A549; experiment: Cytotoxicity against human A549 cells at 10^-5 M after 72 hrs by MTS assay; type: functional; conditions: A549, 72 h, read-out: GI; in short: as §2
[16] = system: PC-3; experiment: Cytotoxicity against human PC3 cells at 10^-5 M after 72 hrs by MTS assay; type: functional; conditions: PC-3, 72 h, read-out: GI; in short: as §1
[17] = system: SF-268; experiment: Cytotoxicity against human SF268 cells at 10^-5 M after 72 hrs by MTS assay; type: functional; conditions: SF-268, 72 h, read-out: GI; in short: as §1
[18] = system: SK-OV-3; experiment: Cytotoxicity against human SKOV3 cells at 10^-5 M after 72 hrs by MTS assay; type: functional; conditions: SK-OV-3, 72 h, read-out: GI; in short: as §1
[19] = system: OVCAR-8; experiment: Cytotoxicity against human OVCAR8 cells at 10^-5 M after 72 hrs by MTS assay; type: functional; conditions: OVCAR-8, 72 h, read-out: GI; in short: as §1
[20] = system: MIA PaCa-2; experiment: Cytotoxicity against human MIAPaCa2 cells at 10^-5 M after 72 hrs by MTS assay; type: functional; conditions: MIA PaCa-2, 72 h, read-out: GI
[21] = system: HL-60; experiment: Cytotoxicity against human HL60 cells at 10^-5 M after 72 hrs by MTS assay; type: functional; conditions: HL-60, 72 h, read-out: GI; in short: as §2
[22] = Cytotoxicity against human HL60R cells at 10^-5 M after 72 hrs by MTS assay; type: functional, HL-60; conditions: read-out: GI; in short: as §2
[23] = system: K562; experiment: Cytotoxicity against human K562 cells at 10^-5 M after 72 hrs by MTS assay; type: functional; conditions: K562, 72 h, read-out: GI; in short: as §2
[24] = system: HCT-116; experiment: Cytotoxicity against human HCT116 cells at 10^-6 M after 72 hrs by MTS assay; type: functional; conditions: HCT-116, 72 h, read-out: GI; in short: as §2
[25] = system: HT-29; experiment: Cytotoxicity against human HT-29 cells at 10^-6 M after 72 hrs by MTS assay; type: functional; conditions: HT-29, 72 h, read-out: GI; in short: as §2
[26] = system: HCT-15; experiment: Cytotoxicity against human HCT15 cells at 10^-6 M after 72 hrs by MTS assay; type: functional; conditions: HCT-15, 72 h, read-out: GI; in short: as §2
[27] = system: MCF7; experiment: Cytotoxicity against human MCF7 cells at 10^-6 M after 72 hrs by MTS assay; type: functional; conditions: MCF7, 72 h, read-out: GI
[28] = Cytotoxicity against human MDA231 cells at 10^-6 M after 72 hrs by MTS assay; type: functional; conditions: MDA-MB-231, 72 h, read-out: GI; in short: as §1
[29] = system: A549; experiment: Cytotoxicity against human A549 cells at 10^-6 M after 72 hrs by MTS assay; type: functional; conditions: A549, 72 h, read-out: GI; in short: as §2
[30] = species: Ovis aries; experiment: Inhibition of sheep brain tubulin polymerization at 10 uM
In short: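 Microtubule protein from sheep brain, purified by two assembly/disassembly cycles (37 °C/0 °C), in 100 mM MES pH 6.6, 1 mM EGTA, 0.5 mM MgCl₂. Compounds in DMSO were tested at a single concentration, with incubation at 37 °C for 10 min and then 0 °C for 5 min before measuring assembly rate, following a modified Guénard protocol.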

Compound: COc1cc(/C(=C2\O[C@@H]([C@H]3COC(C)(C)O3)[C@H]3OC(C)(C)O[C@@H]23)c2ccc3c(c2)OCO3)cc(OC)c1OC
- Activity [1]: 61%

Compound: COc1cc(/C(=C2\O[C@@H]([C@H]3COC(C)(C)O3)[C@H]3OC(C)(C)O[C@@H]23)c2cccc([N+](=O)[O-])c2)cc(OC)c1OC
- inhibition of growth at 1 µM [2]: 2%
- inhibition of growth at 1 µM [3]: 12%
- inhibition of growth at 1 µM [4]: 15%
- inhibition of growth at 1 µM [5]: 0%
- inhibition of growth at 1 µM [6]: 4%
- inhibition of growth at 1 µM [7]: 2%
- inhibition of growth at 1 µM [8]: 13%
- inhibition of growth at 1 µM [9]: 8%
- inhibition of growth at 10 µM [10]: 8%
- inhibition of growth at 10 µM [11]: 0%
- inhibition of growth at 10 µM [12]: 5%
- inhibition of growth at 10 µM [13]: 11%
- inhibition of growth at 10 µM [14]: 16%
- inhibition of growth at 10 µM [15]: 12%
- inhibition of growth at 10 µM [16]: 0%
- inhibition of growth at 10 µM [17]: 20%
- inhibition of growth at 10 µM [18]: 40%
- inhibition of growth at 10 µM [19]: 0%
- inhibition of growth at 10 µM [20]: 0%
- inhibition of growth at 10 µM [21]: 22%
- inhibition of growth at 10 µM [22]: 29%
- inhibition of growth at 10 µM [23]: 9%
- inhibition of growth at 1 µM [24]: 5%
- inhibition of growth at 1 µM [25]: 7%
- inhibition of growth at 1 µM [26]: 6%
- inhibition of growth at 1 µM [27]: 7%
- inhibition of growth at 1 µM [28]: 0%
- inhibition of growth at 1 µM [29]: 10%

Compound: COc1cc(/C(=C2\O[C@@H]([C@H]3COC(C)(C)O3)[C@H]3OC(C)(C)O[C@@H]23)c2cccc(N)c2)cc(OC)c1OC
- Activity [1]: 102%

Compound: COc1cc(C(=C2O[C@@H]([C@H]3COC(C)(C)O3)[C@H]3OC(C)(C)O[C@@H]23)c2cc(OC)c(OC)c(OC)c2)cc(OC)c1OC
- Activity [1]: 105%

Compound: COc1cc(/C(=C2\O[C@@H]([C@H](O)CO)[C@H]3OC(C)(C)O[C@@H]23)c2ccc3c(c2)OCO3)cc(OC)c1OC
- Activity [1]: 106%

Compound: COc1cc(/C(=C2/O[C@@H]([C@H](O)CO)[C@H]3OC(C)(C)O[C@@H]23)c2cccc([N+](=O)[O-])c2)cc(OC)c1OC
- inhibition of growth at 1 µM [2]: 1%
- inhibition of growth at 1 µM [3]: 17%
- inhibition of growth at 1 µM [4]: 10%
- inhibition of growth at 1 µM [5]: 0%
- inhibition of growth at 1 µM [6]: 0%
- inhibition of growth at 1 µM [7]: 11%
- inhibition of growth at 1 µM [8]: 6%
- inhibition of growth at 1 µM [9]: 0%
- inhibition of growth at 10 µM [10]: 0%
- inhibition of growth at 10 µM [11]: 4%
- inhibition of growth at 10 µM [12]: 6%
- inhibition of growth at 10 µM [13]: 14%
- inhibition of growth at 10 µM [14]: 0%
- inhibition of growth at 10 µM [15]: 14%
- inhibition of growth at 10 µM [16]: 23%
- inhibition of growth at 10 µM [17]: 26%
- inhibition of growth at 10 µM [18]: 16%
- inhibition of growth at 10 µM [19]: 0%
- inhibition of growth at 10 µM [20]: 0%
- inhibition of growth at 10 µM [21]: 10%
- inhibition of growth at 10 µM [22]: 11%
- inhibition of growth at 10 µM [23]: 18%
- inhibition of growth at 1 µM [24]: 0%
- inhibition of growth at 1 µM [25]: 4%
- inhibition of growth at 1 µM [26]: 10%
- inhibition of growth at 1 µM [27]: 4%
- inhibition of growth at 1 µM [28]: 0%
- inhibition of growth at 1 µM [29]: 8%

Compound: COc1cc([C@@H]2c3cc4c(cc3C[C@H]3COC(=O)[C@@H]32)OCO4)cc(OC)c1OC
- tubulin polymerization inhibition call (active/not active) [30]: Active

Compound: COc1ccc(/C(=C2/O[C@@H]([C@H](O)CO)[C@H]3OC(C)(C)O[C@@H]23)c2cc(OC)c(OC)c(OC)c2)cc1O
- Activity [1]: 79%
